Experimental data from different studies.
Protocols differ between the studies behind these lines.
NMUR1: Neuromedin-U receptor 1 (NMUR1, Homo sapiens, UniProt Q9HB89)
JAK2: Tyrosine-protein kinase JAK2 (JAK2, Homo sapiens, UniProt O60674)

SMILES | target | assay | conditions | quantity | result
Cc1cc2nc3c(=O)[nH]c(=O)nc-3n(C[C@H](O)[C@H](O)[C@H](O)COP(=O)(O)OP(=O)(O)OC[C@H]3O[C@@H](n4cnc5c(N)ncnc54)[C@H](O)[C@@H]3O)c2cc1C | RNA-binding protein Musashi homolog 2 (MSI2, Homo sapiens, UniProt Q96DH6) | binding | lysate | Kd | 0.059 µM
Cc1ncsc1-c1ccc([C@H](C)NC(=O)[C@@H]2C[C@@H](O)CN2C(=O)[C@@H](NC(=O)CCCCCC(=O)N2CCC3(CC2)CCN(c2cncc(Nc4ncc(Cl)c(-c5cccc(-c6ccccc6)c5)n4)c2)C3=O)C(C)(C)C)cc1 | Phosphatidylinositol 5-phosphate 4-kinase type-2 gamma (PIP4K2C, Homo sapiens, UniProt Q8TBX8) | protein level, degrader, western blot |  | DC50 | 0.024 µM
c1cncc(-c2cccc(Nc3nccc(NC4CCCCC4)n3)c2)c1 | Tyrosine-protein kinase JAK2, JH1 (JAK2, Homo sapiens, UniProt O60674) | binding, competition with immobilised ligand |  | Kd | 0.26 µM
Cc1cnc(-c2ccc(-c3ccc(NC(=O)Nc4c(F)cc(F)cc4F)cc3F)c3c2C(=O)NC3)[nH]1 | Tyrosine-protein kinase Lck (LCK, Homo sapiens, UniProt P06239) | binding, competition with immobilised ligand |  | Kd | 0.011 µM
CC(C)C[C@H](NC(=O)[C@H](Cc1ccccc1)NC(=O)[C@@H](N)Cc1ccc(O)cc1)C(=O)N[C@@H](Cc1ccccc1)C(=O)N[C@@H](CCCNC(=N)N)C(=O)N1CCC[C@H]1C(=O)N[C@@H](CCCNC(=N)N)C(=O)N[C@@H](CC(N)=O)C(N)=O | NMUR1 | β-arrestin recruitment, agonist |  | EC50 | 0.0017 µM
CC(=O)CC(c1ccccc1)c1c(O)c2ccccc2oc1=O (stereo not drawn) | Vitamin K epoxide reductase complex subunit 1-like protein 1 (Homo sapiens, UniProt Q8N0U8) | enzyme activity, inhibitor, fluorescence |  | Ki | 0.095 µM
C[S+](CC[C@H](N)C(=O)O)C[C@H]1O[C@@H](n2cnc3c(N)ncnc32)[C@H](O)[C@@H]1O (stereo partly drawn) | tRNA (guanine-N(1)-)-methyltransferase (trmD, Escherichia coli, UniProt P0A873) | binding, fluorescence |  | Kd | 1.4 µM
CC(C)C[C@H](NC(=O)[C@H](Cc1ccccc1)NC(=O)[C@H](Cc1ccc(O)cc1)NC(=O)CNC(=O)[C@H](CCCNC(=N)N)NC(=O)[C@H](CO)NC(=O)[C@H](CCC(N)=O)NC(=O)[C@H](CO)NC(=O)[C@H](C)NC(=O)[C@H](Cc1ccccc1)NC(=O)[C@@H]1CCCN1C(=O)[C@H](CO)NC(=O)[C@H](CCC(N)=O)NC(=O)[C@H](Cc1ccccc1)NC(=O)[C@H](CCC(=O)O)NC(=O)[C@H](CCC(=O)O)NC(=O)[C@H](CC(=O)O)NC(=O)[C@@H](NC(=O)[C@H](CCCNC(=N)N)NC(=O)[C@@H](N)Cc1ccccc1)C(C)C)C(=O)N[C@@H](Cc1ccccc1)C(=O)N[C@@H](CCCNC(=N)N)C(=O)N1CCC[C@H]1C(=O)N[C@@H](CCCNC(=N)N)C(=O)N[C@@H](CC(N)=O)C(N)=O | NMUR1 | inositol phosphate, agonist, TR-FRET |  | EC50 | 0.00012 µM
CC(=O)Nc1cc(Oc2ccc3c(c2)CCN3C(=O)Nc2ccc(CN3CCN(C)CC3)c(C(F)(F)F)c2)ncn1 | JAK2 | enzyme activity, inhibitor, ELISA |  | Ki | 22 µM
COc1ccc(-c2nsc(NC(=O)[C@@H]3C[C@H]3C)c2C)cc1 | Metabotropic glutamate receptor 2 (GRM2, Homo sapiens, UniProt Q14416) | calcium signal, agonist |  | EC50 | > 25 µM
COc1ccc2c(Oc3ccc4c(C(=O)Nc5ccccc5N)cccc4c3)ccnc2c1 | JAK2 | enzyme activity, inhibitor |  | IC50 | > 0.5 µM
ON=Cc1ccc(-c2ccc(O)c(F)c2)c(Cl)c1O | Estrogen receptor beta (ESR2, Homo sapiens, UniProt Q92731) | reporter gene, agonist, luciferase |  | EC50 | 0.072 µM
